Measurements taken from ChEMBL document CHEMBL4371006, “Discovery of N-[4-(Quinolin-4-yloxy)phenyl]benzenesulfonamides as Novel AXL Kinase Inhibitors” (J Med Chem, 2018).
Calls of active or inactive are those of the source. No cut-off for these calls is given here.

Assays:
[1] = molecular target: Hepatocyte growth factor receptor (Homo sapiens, UniProt P08581); assay: Binding affinity to c-MET in SILAC-labeled human MDA-MB-231 cells lysate by mass spectrometry based kinAffinity assay; format: subcellular
Summary of the method: (§1)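 MDA-MB-231 lysate applied to KinAffinity matrix of immobilized broadband kinase inhibitors at graded densities to obtain BC50 per target. Competition then run with increasing free compound to give CC50; Kd derived by Cheng-Prusoff. Two competition experiments in parallel to check equilibrium, one with lysate pre-incubated with compound before adding matrix. Quantitation by mass spectrometry.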

[2] = Intrinsic clearance in mouse liver microsomes at 5 uM after 60 mins in presence of NADPH by LC-MS/MS analysis; format: ADME, Microsome; conditions: read-out: CLH
Summary of the method: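 Compound at 5 µM with 1 mg/mL human or mouse liver microsomes plus an NADPH-regenerating system, in 100 mM potassium phosphate at 37°C. Reactions were stopped with acetonitrile at sampling times. Percent remaining versus time 0 was measured by HPLC, in duplicate.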

[3] = molecular target: Serine/threonine-protein kinase 3 (Homo sapiens, UniProt Q13188); assay: Binding affinity to MST2 in SILAC-labeled human MDA-MB-231 cells lysate by mass spectrometry based kinAffinity assay; format: subcellular; summary of the method: as §1
[4] = molecular target: Ribosomal protein S6 kinase alpha-1 (Homo sapiens, UniProt Q15418); assay: Binding affinity to RPS6KA1 in SILAC-labeled human MDA-MB-231 cells lysate by mass spectrometry based kinAffinity assay; format: subcellular; summary of the method: as §1
[5] = AUC (0 to tz) in mouse at 1 to 2 mg/kg, iv by LC/MS/MS analysis; format: ADME, organism-based; conditions: in vivo
Summary of the method: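 Male ICR mice (27 ± 5 g, n = 3) dosed iv via tail vein at 2 or 1 mg/kg in 30% PEG400/5% ethanol in water. Jugular blood (0.3 mL, heparin) sampled at set times over 24 h or more; plasma separated, acetonitrile-precipitated, drug quantified by LC/MS/MS; parameters from noncompartmental-type software estimation.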

[6] = molecular target: Mitogen-activated protein kinase kinase kinase kinase 3 (Homo sapiens, UniProt Q8IVH8); assay: Binding affinity to MAP4K3 in SILAC-labeled human MDA-MB-231 cells lysate by mass spectrometry based kinAffinity assay; format: subcellular
Chain of Mitogen-activated protein kinase kinase kinase kinase 3 (Q8IVH8 whole entry): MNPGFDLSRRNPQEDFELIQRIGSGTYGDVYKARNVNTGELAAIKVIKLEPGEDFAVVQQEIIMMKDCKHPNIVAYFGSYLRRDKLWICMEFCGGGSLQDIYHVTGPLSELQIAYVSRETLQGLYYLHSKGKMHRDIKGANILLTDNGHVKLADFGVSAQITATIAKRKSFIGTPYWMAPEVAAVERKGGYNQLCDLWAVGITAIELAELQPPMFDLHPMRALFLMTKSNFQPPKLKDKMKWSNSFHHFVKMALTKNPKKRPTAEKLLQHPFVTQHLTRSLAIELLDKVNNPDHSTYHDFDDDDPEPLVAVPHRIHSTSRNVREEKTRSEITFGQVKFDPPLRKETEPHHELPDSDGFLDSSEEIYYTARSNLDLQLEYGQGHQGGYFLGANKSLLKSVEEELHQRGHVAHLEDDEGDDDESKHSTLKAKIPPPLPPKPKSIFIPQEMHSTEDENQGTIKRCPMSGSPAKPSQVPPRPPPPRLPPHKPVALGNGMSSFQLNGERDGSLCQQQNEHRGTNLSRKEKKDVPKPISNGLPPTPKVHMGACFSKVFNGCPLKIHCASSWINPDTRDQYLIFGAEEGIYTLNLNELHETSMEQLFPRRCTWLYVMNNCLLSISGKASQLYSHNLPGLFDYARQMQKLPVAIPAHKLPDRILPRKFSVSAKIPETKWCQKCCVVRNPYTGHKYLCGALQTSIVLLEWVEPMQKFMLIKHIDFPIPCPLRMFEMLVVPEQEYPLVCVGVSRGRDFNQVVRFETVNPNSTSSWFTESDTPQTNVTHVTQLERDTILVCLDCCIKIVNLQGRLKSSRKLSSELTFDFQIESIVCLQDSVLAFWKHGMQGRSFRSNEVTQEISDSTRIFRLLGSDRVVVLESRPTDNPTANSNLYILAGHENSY
Summary of the method: (§2)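 Chemical proteomics: MDA-MB-231 lysate bound to matrix of immobilized broad kinase inhibitors at several densities (BC50), then competed with increasing free compound (CC50); proteins quantified by mass spectrometry, Kd via Cheng-Prusoff. Two competition formats run in parallel to check equilibrium.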

[7] = molecular target: 5'-AMP-activated protein kinase subunit gamma-1 (Homo sapiens, UniProt P54619); assay: Binding affinity to PRKAG1 in SILAC-labeled human MDA-MB-231 cells lysate by mass spectrometry based kinAffinity assay; format: subcellular; summary of the method: as §1
Chain of 5'-AMP-activated protein kinase subunit gamma-1 (P54619 whole entry): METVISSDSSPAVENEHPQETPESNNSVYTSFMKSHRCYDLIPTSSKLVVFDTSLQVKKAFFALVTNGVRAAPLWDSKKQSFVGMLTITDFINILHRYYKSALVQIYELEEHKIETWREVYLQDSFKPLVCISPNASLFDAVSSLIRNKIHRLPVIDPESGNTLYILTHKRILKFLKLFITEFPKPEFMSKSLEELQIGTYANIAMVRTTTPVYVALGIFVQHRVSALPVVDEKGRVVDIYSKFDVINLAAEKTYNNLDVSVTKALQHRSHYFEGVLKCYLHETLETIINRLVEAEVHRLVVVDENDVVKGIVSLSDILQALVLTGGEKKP

[8] = molecular target: Serine/threonine-protein kinase ULK3 (Homo sapiens, UniProt Q6PHR2); assay: Binding affinity to ULK3 in SILAC-labeled human MDA-MB-231 cells lysate by mass spectrometry based kinAffinity assay; format: subcellular; summary of the method: as §1
[9] = molecular target: Mitogen-activated protein kinase kinase kinase 2 (Homo sapiens, UniProt Q9Y2U5); assay: Binding affinity to MAP3K2 in SILAC-labeled human MDA-MB-231 cells lysate by mass spectrometry based kinAffinity assay; format: subcellular; summary of the method: as §2
[10] = Stability in human plasma assessed as parent compound remaining; format: ADME, cell-free
TGF-beta receptor type-2 = TGF-beta receptor type-2 (Homo sapiens, UniProt P37173); assay: Binding affinity to TGFBR2 in SILAC-labeled human MDA-MB-231 cells lysate by mass spectrometry based kinAffinity assay; format: subcellular; summary of the method: as §1
Chain of TGF-beta receptor type-2 (P37173 whole entry): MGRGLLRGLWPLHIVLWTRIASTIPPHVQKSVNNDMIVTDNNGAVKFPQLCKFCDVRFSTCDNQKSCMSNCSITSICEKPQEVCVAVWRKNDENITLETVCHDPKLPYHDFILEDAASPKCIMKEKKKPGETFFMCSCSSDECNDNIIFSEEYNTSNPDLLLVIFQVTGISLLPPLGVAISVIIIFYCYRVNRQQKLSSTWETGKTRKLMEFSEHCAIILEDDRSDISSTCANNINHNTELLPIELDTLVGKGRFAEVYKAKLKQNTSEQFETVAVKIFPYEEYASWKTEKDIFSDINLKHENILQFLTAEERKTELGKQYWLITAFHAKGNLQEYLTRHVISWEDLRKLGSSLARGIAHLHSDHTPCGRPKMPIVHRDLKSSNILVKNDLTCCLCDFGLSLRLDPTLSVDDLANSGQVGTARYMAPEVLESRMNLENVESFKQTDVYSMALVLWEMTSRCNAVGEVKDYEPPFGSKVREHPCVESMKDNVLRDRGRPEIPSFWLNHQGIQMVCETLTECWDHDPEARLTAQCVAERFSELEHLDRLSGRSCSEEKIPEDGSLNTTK

Aurora kinase A = Aurora kinase A (Homo sapiens, UniProt O14965); assay: Binding affinity to AURKA in SILAC-labeled human MDA-MB-231 cells lysate by mass spectrometry based kinAffinity assay; format: subcellular; summary of the method: as §2
Chain of Aurora kinase A (O14965 whole entry): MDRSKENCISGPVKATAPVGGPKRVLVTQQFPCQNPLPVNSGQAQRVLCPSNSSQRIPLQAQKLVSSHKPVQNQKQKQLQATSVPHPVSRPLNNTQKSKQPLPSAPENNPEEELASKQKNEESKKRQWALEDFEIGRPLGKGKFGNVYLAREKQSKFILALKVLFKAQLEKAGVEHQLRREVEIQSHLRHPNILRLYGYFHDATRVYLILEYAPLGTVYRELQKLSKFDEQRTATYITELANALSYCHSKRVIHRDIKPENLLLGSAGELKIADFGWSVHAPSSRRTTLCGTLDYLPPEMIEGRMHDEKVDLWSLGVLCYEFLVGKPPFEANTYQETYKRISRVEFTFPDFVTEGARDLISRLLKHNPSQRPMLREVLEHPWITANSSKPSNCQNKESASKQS

[11] = molecular target: Tyrosine-protein kinase ABL2 (Homo sapiens, UniProt P42684); assay: Binding affinity to ABL2 in SILAC-labeled human MDA-MB-231 cells lysate by mass spectrometry based kinAffinity assay; format: subcellular; summary of the method: as §2
[12] = molecular target: Non-receptor tyrosine-protein kinase TNK1 (Homo sapiens, UniProt Q13470); assay: Binding affinity to TNK1 in SILAC-labeled human MDA-MB-231 cells lysate by mass spectrometry based kinAffinity assay; format: subcellular; summary of the method: as §1
Chain of Non-receptor tyrosine-protein kinase TNK1 (Q13470 whole entry): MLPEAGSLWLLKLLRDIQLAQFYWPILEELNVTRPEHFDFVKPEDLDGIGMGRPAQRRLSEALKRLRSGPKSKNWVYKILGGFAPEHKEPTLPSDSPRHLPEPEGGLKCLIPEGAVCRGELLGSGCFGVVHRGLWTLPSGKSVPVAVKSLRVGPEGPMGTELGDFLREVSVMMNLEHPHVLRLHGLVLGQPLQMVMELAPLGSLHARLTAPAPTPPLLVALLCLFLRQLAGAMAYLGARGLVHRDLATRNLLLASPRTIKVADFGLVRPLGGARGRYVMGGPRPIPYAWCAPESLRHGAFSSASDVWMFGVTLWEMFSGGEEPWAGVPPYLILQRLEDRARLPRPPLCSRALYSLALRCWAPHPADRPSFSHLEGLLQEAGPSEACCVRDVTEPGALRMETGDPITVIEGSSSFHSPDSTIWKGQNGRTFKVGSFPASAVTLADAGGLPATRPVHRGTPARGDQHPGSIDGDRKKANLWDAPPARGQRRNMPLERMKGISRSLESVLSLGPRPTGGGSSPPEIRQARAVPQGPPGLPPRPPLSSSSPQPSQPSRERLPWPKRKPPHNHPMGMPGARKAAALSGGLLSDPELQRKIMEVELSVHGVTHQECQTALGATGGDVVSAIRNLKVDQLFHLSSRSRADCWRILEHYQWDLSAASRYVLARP

[13] = Toxicity in mouse assessed as drug tolerability at 300 mg/kg, po; format: organism-based; conditions: in vivo
[14] = molecular target: Dual specificity mitogen-activated protein kinase kinase 2 (Homo sapiens, UniProt P36507); assay: Binding affinity to MAP2K2 in SILAC-labeled human MDA-MB-231 cells lysate by mass spectrometry based kinAffinity assay; format: subcellular; summary of the method: as §2
[15] = molecular target: Serine/threonine-protein kinase/endoribonuclease IRE1 (Homo sapiens, UniProt O75460); assay: Binding affinity to IRE1 in SILAC-labeled human MDA-MB-231 cells lysate by mass spectrometry based kinAffinity assay; format: subcellular; summary of the method: as §2
Chain of Serine/threonine-protein kinase/endoribonuclease IRE1 (O75460 whole entry): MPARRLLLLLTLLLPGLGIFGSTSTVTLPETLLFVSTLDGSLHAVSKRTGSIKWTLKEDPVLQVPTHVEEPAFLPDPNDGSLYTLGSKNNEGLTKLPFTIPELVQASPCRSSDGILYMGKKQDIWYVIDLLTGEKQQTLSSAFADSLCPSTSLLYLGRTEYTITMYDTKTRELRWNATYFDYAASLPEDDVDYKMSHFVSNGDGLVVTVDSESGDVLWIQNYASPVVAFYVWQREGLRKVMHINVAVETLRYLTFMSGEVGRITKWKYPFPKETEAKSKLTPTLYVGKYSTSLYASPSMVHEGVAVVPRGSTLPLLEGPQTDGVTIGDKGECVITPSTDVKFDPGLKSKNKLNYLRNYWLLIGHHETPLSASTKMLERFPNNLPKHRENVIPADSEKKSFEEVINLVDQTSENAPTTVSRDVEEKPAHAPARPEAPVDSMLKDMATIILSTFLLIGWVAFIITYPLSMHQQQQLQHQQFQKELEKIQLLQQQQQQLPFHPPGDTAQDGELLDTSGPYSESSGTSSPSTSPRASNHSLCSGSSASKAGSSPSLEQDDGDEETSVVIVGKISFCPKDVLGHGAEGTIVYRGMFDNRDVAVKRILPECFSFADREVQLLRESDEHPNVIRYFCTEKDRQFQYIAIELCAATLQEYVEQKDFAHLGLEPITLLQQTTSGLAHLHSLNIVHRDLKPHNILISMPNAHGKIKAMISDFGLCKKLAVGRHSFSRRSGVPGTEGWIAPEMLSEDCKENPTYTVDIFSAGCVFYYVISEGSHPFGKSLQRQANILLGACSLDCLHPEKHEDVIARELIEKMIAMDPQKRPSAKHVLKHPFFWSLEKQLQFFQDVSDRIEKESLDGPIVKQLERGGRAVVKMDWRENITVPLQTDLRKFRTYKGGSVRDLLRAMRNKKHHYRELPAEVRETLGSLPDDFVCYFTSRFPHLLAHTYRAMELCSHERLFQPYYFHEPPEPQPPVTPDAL

Focal adhesion kinase 1 = Focal adhesion kinase 1 (Homo sapiens, UniProt Q05397); assay: Binding affinity to FAK in SILAC-labeled human MDA-MB-231 cells lysate by mass spectrometry based kinAffinity assay; format: subcellular; summary of the method: as §2
Chain of Focal adhesion kinase 1 (Q05397 whole entry): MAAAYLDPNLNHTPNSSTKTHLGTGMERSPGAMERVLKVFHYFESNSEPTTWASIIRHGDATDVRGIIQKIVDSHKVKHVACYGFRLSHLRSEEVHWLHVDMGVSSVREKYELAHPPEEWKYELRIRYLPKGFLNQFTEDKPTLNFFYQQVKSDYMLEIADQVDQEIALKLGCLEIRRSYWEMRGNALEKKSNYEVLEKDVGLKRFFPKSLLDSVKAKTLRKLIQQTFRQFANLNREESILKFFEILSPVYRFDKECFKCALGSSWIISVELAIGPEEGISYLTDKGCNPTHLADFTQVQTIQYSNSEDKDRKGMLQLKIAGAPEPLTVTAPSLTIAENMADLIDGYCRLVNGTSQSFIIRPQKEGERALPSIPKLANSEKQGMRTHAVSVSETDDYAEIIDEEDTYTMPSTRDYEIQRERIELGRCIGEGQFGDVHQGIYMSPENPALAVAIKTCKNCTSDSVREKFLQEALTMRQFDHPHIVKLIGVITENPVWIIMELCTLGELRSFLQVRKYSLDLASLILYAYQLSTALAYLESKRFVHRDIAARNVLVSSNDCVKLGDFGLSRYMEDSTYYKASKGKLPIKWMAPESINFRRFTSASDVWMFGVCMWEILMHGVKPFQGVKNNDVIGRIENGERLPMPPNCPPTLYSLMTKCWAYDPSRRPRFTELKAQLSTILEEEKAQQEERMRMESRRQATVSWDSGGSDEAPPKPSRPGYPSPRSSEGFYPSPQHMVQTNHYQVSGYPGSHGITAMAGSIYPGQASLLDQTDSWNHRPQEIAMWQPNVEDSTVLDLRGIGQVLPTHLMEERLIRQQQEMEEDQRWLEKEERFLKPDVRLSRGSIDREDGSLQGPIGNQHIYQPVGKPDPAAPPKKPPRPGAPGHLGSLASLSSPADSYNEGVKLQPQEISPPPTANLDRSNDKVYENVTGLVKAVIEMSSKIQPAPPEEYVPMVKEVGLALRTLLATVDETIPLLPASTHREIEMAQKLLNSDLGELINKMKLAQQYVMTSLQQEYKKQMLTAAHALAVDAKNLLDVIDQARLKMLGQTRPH

[16] = molecular target: Serine/threonine-protein kinase SIK2 (Homo sapiens, UniProt Q9H0K1); assay: Binding affinity to QIK in SILAC-labeled human MDA-MB-231 cells lysate by mass spectrometry based kinAffinity assay; format: subcellular; summary of the method: as §1
[17] = molecular target: Mitogen-activated protein kinase kinase kinase 3 (Homo sapiens, UniProt Q99759); assay: Binding affinity to MAP3K3 in SILAC-labeled human MDA-MB-231 cells lysate by mass spectrometry based kinAffinity assay; format: subcellular; summary of the method: as §2
[18] = Apparent half-life of the terminal disposition phase in mouse at 3 mg/kg, iv by LC/MS/MS analysis; conditions: in vivo, read-out: t1/2 lambda z (converted)
[19] = molecular target: Serine/threonine-protein kinase 10 (Homo sapiens, UniProt O94804); assay: Binding affinity to LOK in SILAC-labeled human MDA-MB-231 cells lysate by mass spectrometry based kinAffinity assay; format: subcellular; summary of the method: as §2
Aurora kinase B = Aurora kinase B (Homo sapiens, UniProt Q96GD4); assay: Binding affinity to AURKB in SILAC-labeled human MDA-MB-231 cells lysate by mass spectrometry based kinAffinity assay; format: subcellular; summary of the method: as §2
[20] = molecular target: Insulin receptor (Homo sapiens) (UniProt P06213); assay: Inhibition of INSR (unknown origin) using fluorescence labeled peptide as substrate at 10 uM by IMAP assay
Summary of the method: (§3)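 IMAP fluorescence-polarization kinase assay at 10 µmol/L compound, run in triplicate by a contract lab. A fluorescently labeled substrate peptide is phosphorylated, then nanoparticles carrying trivalent metal bind the phosphopeptide and slow its rotation. Read-out is fluorescence polarization, expressed as percent inhibition.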

[21] = molecular target: Epithelial discoidin domain-containing receptor 1 (Homo sapiens) (UniProt Q08345); assay: Inhibition of DDR1 (unknown origin) using biotinylated peptide as substrate at 10 uM by TR-FRET assay
[22] = molecular target: Receptor-type tyrosine-protein kinase FLT3 (Homo sapiens) (UniProt P36888); assay: Inhibition of FLT3 (unknown origin) using fluorescence labeled peptide as substrate at 10 uM by IMAP assay; summary of the method: as §3
[23] = molecular target: Tyrosine-protein kinase JAK3 (Homo sapiens) (UniProt P52333); assay: Inhibition of JAK3 (unknown origin) using fluorescence labeled peptide as substrate at 10 uM by IMAP assay

| Structure (SMILES) | microsomal CLint at 5 µM [2] | Kd(free) [3] | Kd(free) [4] | AUC [5] | Kd(free) [6] | Kd(free) [7] | Kd(free) [8] | Kd(free) [9] | Stability [10] | Kd(free) (TGF-beta receptor type-2) | Kd(free) (Aurora kinase A) | Kd(free) [11] | Kd(free) [12] | Activity [13] | Kd(free) [14] | Kd(free) [15] | Kd(free) (Focal adhesion kinase 1) | Kd(free) [16] | half-life [18] | Kd(free) [19] | also measured |
| --- | --- | --- | --- | --- | --- | --- | --- | --- | --- | --- | --- | --- | --- | --- | --- | --- | --- | --- | --- | --- | --- |
| COc1cc2c(Oc3ccc(NS(=O)(=O)c4cc(F)ccc4F)cc3F)ccnc2cc1OCCCN1CCN(C)CC1 | 143 µL/min/mg | > 6.454 µM | 3.152 µM | 1430 ng·h/mL | 2.08 µM | 0.825 µM | > 2.514 µM | 4.396 µM | 96.3% | 1.86 µM | 0.847 µM | 0.071 µM | 0.024 µM | Non-Toxic | 6.917 µM | 0.723 µM | 4.445 µM | 4.518 µM | 18.7 h | 3.78 µM | Kd(free) [1]: 0.041 µM; Kd(free) [17]: 3.133 µM; Kd(free) (Aurora kinase B): > 0.069 µM |
| COc1cc2c(Oc3ccc(NS(=O)(=O)c4ccccc4C(F)(F)F)cc3F)ccnc2cc1OCCCN1CCN(C)CC1 |  |  |  |  |  |  |  |  |  |  |  |  |  |  |  |  |  |  |  |  | inhibition [20]: Active; inhibition [21]: Active; inhibition [22]: Active; inhibition [23]: Active |
| COc1cc2c(Oc3ccc(NS(=O)(=O)c4c(F)cccc4F)cc3F)ccnc2cc1OCCCN1CCN(C)CC1 |  | 5.223 µM | 5.474 µM |  | 1.367 µM | 1.871 µM | > 2.513 µM | 5.518 µM |  | 7.385 µM | 0.146 µM | 0.016 µM | 0.014 µM |  | 8.852 µM | 0.243 µM | 2.212 µM | 3.545 µM |  | 3.039 µM | Kd(free) (Aurora kinase B): 0.034 µM |
| COc1cc2c(Oc3ccc(NS(=O)(=O)c4cc(F)ccc4F)cc3F)ccnc2cc1OCCCN1CCCC(C)C1 (stereo not drawn) | 19.1 µL/min/mg |  |  | 669 ng·h/mL |  |  |  |  | 99.1% |  |  |  |  | Non-Toxic |  |  |  |  | 8.5 h |  |  |
